Laboratory results reported in ChEMBL document CHEMBL1125380, “Synthesis, cardiac electrophysiology, and beta-blocking activity of novel arylpiperazines with potential as class II/III antiarrhythmic agents” (J Med Chem, 1992).
Calls of active or inactive are those of the source. The rule behind the calls is not given here.

How the values were obtained:
[1] = target: Beta-2 adrenergic receptor (Canis lupus familiaris, UniProt P54833); type: cell membranes
[2] = species: Canis familiaris; assay: Concentration necessary to prolong APD at 95% repolarization by 20% from control.; type: functional, Canis lupus familiaris
In short: (§1)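 Concentration giving a 20% prolongation of action potential duration at 95% repolarization versus control, with Vmax monitored as a class I index. Values are the log mean of n experiments with range; concentrations went up to 30 µM.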

[3] = species: Canis familiaris; assay: Concentration necessary to prolong APD at 95% repolarization by 20% from control; Not Reached at 30 uM; type: functional; conditions: Canis lupus familiaris
In short: as §1

[4] = test system: Canis familiaris; assay: number of effected animals / number of tested animals at 3 mg/kg in a halothane / epinephrine model; type: functional, Canis lupus familiaris
In short: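 Halothane-anesthetized dogs received compound as a 10-min iv infusion at 3 mg/kg. Thirty minutes later, epinephrine was infused at 1.5 µg/kg per min for 15 min. Protection meant no SVT/VF during the whole epinephrine infusion; reported as protected/tested.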

[5] = species: Canis familiaris; assay: Number of active animals / number of tested animals in programmed electrical stimulation model (PES); type: functional, Canis lupus familiaris
In short: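 Conscious dogs studied by programmed electrical stimulation 3-8 days after occlusion/reperfusion infarction. Two control SVT/VF inductions were made first, with VF ended by DC countershock and SVT by burst pacing. Reinduction was tried after iv compound; an animal counted as protected if SVT/VF could not be induced.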

[6] = species: Canis familiaris; assay: Compound was evaluated for Mean arterial pressure in dog; type: functional, Canis lupus familiaris, Artery
In short: (§2)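 Pentobarbital-anesthetized mongrel dogs (n = 4) received a 10 mg/kg iv dose over 5 min. Haemodynamic parameters were recorded 15 min after dosing, as change from pre-dose.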

[7] = species: Canis familiaris; assay: Compound was evaluated for Cardiac output in dog; type: functional, Canis lupus familiaris
In short: as §2

[8] = species: Canis familiaris; assay: Compound was evaluated for Total peripheral resistance in dog; type: functional, Canis lupus familiaris
In short: as §2

[9] = species: Canis familiaris; assay: Compound was evaluated for change in Heart rate in dog; type: functional, Canis lupus familiaris
In short: as §2

[10] = species: Canis familiaris; assay: Peak range of change in left ventricular pressure in dog; type: functional, Canis lupus familiaris, Heart left ventricle
In short: as §2

Chain of Beta-2 adrenergic receptor (P54833 whole entry): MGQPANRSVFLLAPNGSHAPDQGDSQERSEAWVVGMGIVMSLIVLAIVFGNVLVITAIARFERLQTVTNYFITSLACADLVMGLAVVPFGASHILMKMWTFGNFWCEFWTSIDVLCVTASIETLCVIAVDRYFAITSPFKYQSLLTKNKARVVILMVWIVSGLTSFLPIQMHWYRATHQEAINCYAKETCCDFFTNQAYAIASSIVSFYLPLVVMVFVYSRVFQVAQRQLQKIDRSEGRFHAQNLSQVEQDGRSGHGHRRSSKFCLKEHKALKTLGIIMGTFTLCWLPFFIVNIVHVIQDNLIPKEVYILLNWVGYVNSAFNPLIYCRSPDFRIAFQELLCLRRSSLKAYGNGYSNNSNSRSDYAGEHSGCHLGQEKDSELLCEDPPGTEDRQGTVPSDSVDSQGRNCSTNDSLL

Structure (SMILES) | IC50 [1] [µM] | C20 APD95 [2] [µM] | also measured
CS(=O)(=O)Nc1ccc(NCC2CN(c3ccccc3)CCN2)cc1 (configuration not stated) | 1 | 2 | –
CS(=O)(=O)Nc1ccc(NCC2CNCCN2c2ccccc2)cc1 (configuration not stated) | 42 | 9.2 | –
CS(=O)(=O)Nc1ccc(C(=O)NCC2CNCCN2c2ccccc2)cc1 (configuration not stated) | 31 | 3.2 | –
Cc1ccc(N2CCNCC2)cc1 | > 100 | – | –
CS(=O)(=O)Nc1ccc(C(=O)NCC2CN(c3cccc(Cl)c3)CCN2)cc1 (configuration not stated) | 3.8 | 0.8 | –
COc1ccc(N2CCNCC2)cc1 | > 100 | – | –
COc1cccc(N2CCNC(CNC(=O)c3ccc(NS(C)(=O)=O)cc3)C2)c1 (configuration not stated) | 3.5 | 2.5 | –
O=C(NCC1CN(c2ccccc2)CCN1)c1ccccc1 (configuration not stated) | 6.2 | – | C20 APD95 [3]: inactive
CC(C)NCC(O)c1ccc(NS(C)(=O)=O)cc1 (configuration not stated) [SOTALOL] | – | 18 | No. effective [4]: 6; No. active [5]: 7; MAP [6]: -26; Cardiac output [7]: -44; TPR [8]: 41; HR [9]: -39; LV [10]: -33
COc1ccccc1N1CCNCC1 | 34 | – | –
CN(c1ccc(C(=O)NCC2CN(c3ccccc3)CCN2)cc1)S(C)(=O)=O (configuration not stated) | 4.3 | – | C20 APD95 [3]: inactive
O=C(NCC1CN(c2ccccc2)CCN1)c1ccc(-n2ccnc2)cc1 (configuration not stated) | 4.3 | 0.9 | –
CS(=O)(=O)Nc1ccc(NC(=O)C2CN(c3ccccc3)CCN2)cc1 (configuration not stated) | > 100 | 21 | –
COc1cccc(N2CCNCC2)c1 | 29 | – | –
CC(=O)c1ccc(N2CCNCC2)cc1 | > 100 | – | –
Cc1cccc(N2CCNCC2)c1 | 40 | – | –
COc1ccccc1N1CCNC(CNC(=O)c2ccc(NS(C)(=O)=O)cc2)C1 (configuration not stated) | 0.63 | 18 | –
Clc1ccccc1N1CCNCC1 | 16 | – | –
c1ccc(N2CCNCC2)cc1 [PHENYLPIPERAZINE] | > 100 | – | –
Clc1ccc(N2CCNCC2)cc1 | 70 | – | –
CS(=O)(=O)Nc1ccc(CNCC2CN(c3ccccc3)CCN2)cc1 (configuration not stated) | 4.6 | 0.4 | –
CS(=O)(=O)Nc1ccc(C(=O)NCC2CN(c3ccccc3)CCN2)cc1 (configuration not stated) | 3.4 | 0.8 | No. effective [4]: 5; No. active [5]: 6; MAP [6]: 5; Cardiac output [7]: -14; TPR [8]: 22; HR [9]: 38; LV [10]: 3
CS(=O)(=O)Nc1ccc(OCC2CN(c3ccccc3)CCN2)cc1 (configuration not stated) | 4.5 | 1 | –
Clc1cccc(N2CCNCC2)c1 [CHLOROPHENYLPIPERAZINE] | 18 | – | –
Cc1ccccc1N1CCNCC1 | 29 | – | –
